# Test results reported in ChEMBL document CHEMBL3124881, “New perspectives on the synthesis and antichagasic activity of 3-alkoxy-1-alkyl-5-nitroindazoles” (Eur J Med Chem, 2014).
# Active and inactive are the calls of the source. The rule behind the calls is not given here.
# How the values were obtained:
# [1] = tested on: Trypanosoma cruzi; assay: Antitrypanosomal activity against Trypanosoma cruzi (IRHOD/CO/2008/SN3) epimastigotes assessed as change in acetate level at IC25 after 96 hrs by [1H]-NMR spectroscopic analysis; assay type: functional, organism-based
# In short: (§1)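 Epimastigote cultures started at 5 × 10⁵ cells/mL and given IC25 concentrations, with untreated control cultures. After 96 h at 28 °C, cells spun at 400 g for 10 min. Excreted metabolites in the supernatant identified by ¹H NMR chemical shifts.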
# [2] = tested on: Trypanosoma cruzi; assay: Antitrypanosomal activity against Trypanosoma cruzi (IRHOD/CO/2008/SN3) infected in African green monkey Vero cells assessed as reduction in infection rate at IC25 treated for 12 hrs followed by compound-washout measured after 10 days by microscopic analysis relative to control; assay type: functional
# In short: (§2)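 Vero cells grown 2 days, then infected with metacyclic forms at 10:1. Drugs at IC25 added immediately after infection for 12 h at 37 °C, 5% CO2, then removed by washing. Cultures grown 10 days with medium renewed every 48 h. Methanol-fixed, Giemsa-stained preparations: % infected cells and amastigotes per infected cell over 200 host cells; trypomastigotes counted in the medium. Means of three experiments.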
# [3] = tested on: Vero; assay: Cytotoxicity against African green monkey Vero cells assessed as cell viability after 72 hrs by propidium iodide staining-based flow cytometric analysis; conditions: Chlorocebus sabaeus
# In short: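 Vero cells in RPMI with 10% inactivated FBS at 37 °C, 5% CO2, treated 72 h across 1–100. Stained with propidium iodide, then fluorescein diacetate (100 ng/mL), each 10 min at 28 °C in the dark. Cells spun at 400 g, washed in PBS, analysed by flow cytometry. % viability versus control; IC50 by linear regression.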
# [4] = tested on: Trypanosoma cruzi; assay: Antitrypanosomal activity against Trypanosoma cruzi (IRHOD/CO/2008/SN3) epimastigotes assessed as damaged glycosomes at IC25 after 96 hrs by transmission electron microscopic analysis; assay type: functional, organism-based
# [5] = tested on: Trypanosoma cruzi; assay: Antitrypanosomal activity against Trypanosoma cruzi (IRHOD/CO/2008/SN3) amastigotes infected in African green monkey Vero cells after 72 hrs by Giemsa staining-based microscopic analysis; assay type: functional, organism-based
# In short: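 SN3 strain. Vero cells in RPMI with 10% inactivated FBS at 37 °C, 5% CO2, seeded at 1 × 10⁴ cells/well on coverslips and grown 2 days. Infected with metacyclic forms at 10:1 for 24 h, then washed. Drugs at 100, 50, 25, 10 and 1 for 72 h. Methanol fixation, Giemsa stain, amastigotes counted over 200 host cells. IC50 by linear regression; mean of four experiments.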
# [6] = tested on: Trypanosoma cruzi; assay: Antitrypanosomal activity against Trypanosoma cruzi (IRHOD/CO/2008/SN3) trypomastigotes infected in Balb/c albino mouse after 24 hrs by Neubauer chamber counting analysis; assay type: functional, organism-based
# In short: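 Blood taken at the day-7 parasitemia peak from BALB/c mice infected with SN3. Diluted with uninfected murine blood to 4 × 10⁶ trypomastigotes/mL, then 1:2 in RPMI 1640 (2 × 10⁶/mL). Drugs (DMSO stocks) at 100, 50, 25, 10 and 1; incubated 24 h at 4–8 °C. Neubauer chamber counts; IC50 by linear regression; three repeats.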
# [7] = Selectivity index, ratio of IC50 for African green monkey Vero cells to IC50 for Trypanosoma cruzi (IRHOD/CO/2008/SN3) trypomastigotes; assay type: toxicity, cell-based; conditions: read-out: Ratio IC50
# In short: (§3)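 SI calculated as IC50 on Vero cells divided by IC50 on the corresponding parasite form (epimastigote, amastigote or trypomastigote).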
# [8] = tested on: Trypanosoma cruzi; assay: Antitrypanosomal activity against Trypanosoma cruzi (IRHOD/CO/2008/SN3) infected in BALB/c mouse assessed as reduction in parasitemia at 1 mg/kg/day, ip treated from day 5 to day 10 post-infection measured on day 14 post-infection; assay type: functional, organism-based
# In short: (§4)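 Female BALB/c mice (groups of three) infected ip with 1 × 10⁵ metacyclic forms. Given 1 mg/kg/day ip for five days (days 5–10 post-infection); infected untreated controls included. Mandibular-vein blood (5 µL) diluted 1:15 in citrate/lysis buffer, with trypomastigotes/mL counted every 3–4 days. Mean values reported.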
# [9] = tested on: Trypanosoma cruzi; assay: Antitrypanosomal activity against Trypanosoma cruzi (IRHOD/CO/2008/SN3) infected in BALB/c mouse assessed as reduction in parasite specific antibodies level at 1 mg/kg/day, ip treated from day 5 to day 10 post-infection measured from day 30 to day 120 post-infection by ELISA; assay type: functional, organism-based
# In short: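 Female BALB/c mice (6–8 weeks, 20–25 g, groups of three) infected ip with 1 × 10⁵ metacyclic forms. Dosed 1 mg/kg/day ip on days 5–10 post-infection; infected untreated controls included. ELISA on blood diluted 1:50 in PBS, using excreted Fe-SOD antigen from epimastigotes, at days 30 and 120. Read-out is ΔA490 (day 120 minus day 30).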
# [10] = tested on: Trypanosoma cruzi; assay: Antitrypanosomal activity against Trypanosoma cruzi (IRHOD/CO/2008/SN3) epimastigotes assessed as change in succinate level at IC25 after 96 hrs by [1H]-NMR spectroscopic analysis relative to control; assay type: functional; in short: as §1
# [11] = tested on: Trypanosoma cruzi; assay: Antitrypanosomal activity against Trypanosoma cruzi (IRHOD/CO/2008/SN3) epimastigotes assessed as damaged mitochondria at IC25 after 96 hrs by transmission electron microscopic analysis; assay type: functional, organism-based
# [12] = tested on: Trypanosoma cruzi; assay: Antitrypanosomal activity against Trypanosoma cruzi (IRHOD/CO/2008/SN3) epimastigotes assessed as parasite death at IC25 after 96 hrs by transmission electron microscopic analysis; assay type: functional, organism-based
# [13] = tested on: Mus musculus; assay: Toxicity in BALB/c mouse assessed as mortality at 1 mg/kg/day, ip; assay type: organism-based; design: route intraperitoneal; conditions: in vivo
# In short: (§5)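 Female BALB/c mice (6-8 weeks, 20-25 g), groups of three, infected ip with 1 × 10⁵ T. cruzi SN3 metacyclic forms. Dosing ip at 1 mg/kg/day for five consecutive days (days 5-10 post-infection). Controls were uninfected, infected-untreated and uninfected-treated groups. Mice followed to day 120 post-infection, with deaths recorded.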
# [14] = Selectivity index, ratio of IC50 for African green monkey Vero cells to IC50 for Trypanosoma cruzi (IRHOD/CO/2008/SN3) amastigotes; assay type: toxicity, cell-based; conditions: read-out: Ratio IC50; in short: as §3
# [15] = Selectivity index, ratio of IC50 for African green monkey Vero cells to IC50 for Trypanosoma cruzi (IRHOD/CO/2008/SN3) epimastigotes; assay type: toxicity, cell-based; conditions: read-out: Ratio IC50; in short: as §3
# [16] = tested on: Trypanosoma cruzi; assay: Antitrypanosomal activity against Trypanosoma cruzi (IRHOD/CO/2008/SN3) infected in BALB/c mouse assessed as reduction in parasitemia at 1 mg/kg/day, ip treated from day 5 to day 10 post-infection measured on day 30 post-infection relative to control; assay type: functional; design: scale not given: the % may be the effect or the level left; conditions: route intraperitoneal; in short: as §4
# [17] = tested on: Trypanosoma cruzi; assay: Antitrypanosomal activity against Trypanosoma cruzi (IRHOD/CO/2008/SN3) epimastigotes assessed as change in L-lactate level at IC25 after 96 hrs by [1H]-NMR spectroscopic analysis relative to control; assay type: functional; in short: as §1
# [18] = tested on: Trypanosoma cruzi; assay: Antitrypanosomal activity against Trypanosoma cruzi (IRHOD/CO/2008/SN3) infected in African green monkey Vero cells assessed as reduction in number of trypomastigotes at IC25 treated for 12 hrs followed by compound-washout measured after 10 days by microscopic analysis relative to control; assay type: functional; in short: as §2
# [19] = tested on: Trypanosoma cruzi; assay: Antitrypanosomal activity against Trypanosoma cruzi (IRHOD/CO/2008/SN3) epimastigotes assessed as change in ethanol level at IC25 after 96 hrs by [1H]-NMR spectroscopic analysis relative to control; assay type: functional; in short: as §1
# [20] = tested on: Trypanosoma cruzi; assay: Antitrypanosomal activity against Trypanosoma cruzi (IRHOD/CO/2008/SN3) epimastigotes assessed as change in L-alanine level at IC25 after 96 hrs by [1H]-NMR spectroscopic analysis relative to control; assay type: functional; in short: as §1
# [21] = tested on: Trypanosoma cruzi; assay: Antitrypanosomal activity against Trypanosoma cruzi (IRHOD/CO/2008/SN3) epimastigotes assessed as large vacuolization with lipidic type vacuoles occupying cytoplasm at IC25 after 96 hrs by transmission electron microscopic analysis; assay type: functional, organism-based
# [22] = tested on: Trypanosoma cruzi; assay: Antitrypanosomal activity against Trypanosoma cruzi (IRHOD/CO/2008/SN3) epimastigotes after 72 hrs by Neubauer chamber counting analysis; assay type: functional, organism-based
# In short: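 SN3 epimastigotes grown in MTL medium with 10% inactivated FBS at 28 °C. Compounds dissolved in DMSO (0.01% final) and added at 100, 50, 25, 10 and 1. Parasites counted at 72 h in a Neubauer haemocytometer. IC50 from linear regression of Kc values; averages of four experiments.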
# [23] = tested on: Trypanosoma cruzi; assay: Antitrypanosomal activity against Trypanosoma cruzi (IRHOD/CO/2008/SN3) epimastigotes assessed as presence of little electron-dense cytoplasm at IC25 after 96 hrs by transmission electron microscopic analysis; assay type: functional, organism-based
# [24] = tested on: Trypanosoma cruzi; assay: Antitrypanosomal activity against Trypanosoma cruzi (IRHOD/CO/2008/SN3) infected in African green monkey Vero cells assessed as reduction in number of amastigotes at IC25 treated for 12 hrs followed by compound-washout measured after 10 days by microscopic analysis relative to control; assay type: functional; in short: as §2
# [25] = Toxicity in BALB/c mouse assessed as survival at 1 mg/kg/day, ip relative to control; assay type: organism-based; design: route intraperitoneal; conditions: in vivo; in short: as §5
# [26] = tested on: Trypanosoma cruzi; assay: Antitrypanosomal activity against Trypanosoma cruzi (IRHOD/CO/2008/SN3) epimastigotes assessed as disruption of cytoskeleton with disorganization of microtubule structure at IC25 after 96 hrs by transmission electron microscopic analysis; assay type: functional, organism-based
# [27] = tested on: Trypanosoma cruzi; assay: Antitrypanosomal activity against Trypanosoma cruzi (IRHOD/CO/2008/SN3) epimastigotes assessed as plasma membrane with scalloped appearance with undulations and discontinuities at IC25 after 96 hrs by transmission electron microscopic analysis; assay type: functional, organism-based
SMILES,Activity [1],inhibition (INH) [2] [%],IC50 [3] [µM],Activity [4],IC50 [5] [µM],IC50 [6] [µM],selectivity ratio [7],Activity [8],Activity [9],Activity [10] [%],Activity [11],Activity [12],Activity [13],selectivity ratio [14],selectivity ratio [15],Activity [16] [%],Activity [17] [%],inhibition (INH) [18] [%],IC50 [22] [µM],inhibition (INH) [24] [%],further results
Cn1nc(OCc2ccccc2)c2cc([N+](=O)[O-])ccc21,inactive,82,194,Active,14.1,12,16.1,Active,Active,35,Active,Active,Non-toxic,13.7,11,33,23,80,17.6,76,Activity [19]: 11%; Activity [20]: 19%; Activity [21]: Active; Activity [23]: Active
O=C(Cn1ccnc1[N+](=O)[O-])NCc1ccccc1 [BENZNIDAZOLE],,19,,,,,,Active,Active,,,,,,,23,,41,,37,survival [25]: 80%; Activity [26]: Active; Activity [27]: Active
CNCCOCCn1nc(OCc2ccccc2)c2cc([N+](=O)[O-])ccc21,inactive,78,214,Active,16.6,14.5,14.7,Active,Active,13,Active,Active,Non-toxic,12.9,11.2,39,17,75,19.1,63,Activity [19]: inactive; Activity [20]: inactive; Activity [21]: Active; Activity [23]: Active
COc1nn(CCOCCN(C)CCOCCn2nc(OC)c3cc([N+](=O)[O-])ccc32)c2ccc([N+](=O)[O-])cc12,,,130,,27.9,20.4,6.3,,,,,,,4.6,4.1,,,,24.6,,
